Measurements taken from ChEMBL document CHEMBL1933007, “Novel brain penetrant benzofuropiperidine 5-HT₆ receptor antagonists” (Bioorg Med Chem Lett, 2012).
Values belong to the molecule of their own block, whether it stands above or below them. The source made the active and inactive calls. The calls are words filed in the database; no cut-off is given here.

Key:
[1] = target: T1, 5-hydroxytryptamine receptor 6 (Homo sapiens, UniProt P50406); assay: Displacement of [3H]LSD from full length human 5HT6 receptor
T1 sequence (P50406 whole entry): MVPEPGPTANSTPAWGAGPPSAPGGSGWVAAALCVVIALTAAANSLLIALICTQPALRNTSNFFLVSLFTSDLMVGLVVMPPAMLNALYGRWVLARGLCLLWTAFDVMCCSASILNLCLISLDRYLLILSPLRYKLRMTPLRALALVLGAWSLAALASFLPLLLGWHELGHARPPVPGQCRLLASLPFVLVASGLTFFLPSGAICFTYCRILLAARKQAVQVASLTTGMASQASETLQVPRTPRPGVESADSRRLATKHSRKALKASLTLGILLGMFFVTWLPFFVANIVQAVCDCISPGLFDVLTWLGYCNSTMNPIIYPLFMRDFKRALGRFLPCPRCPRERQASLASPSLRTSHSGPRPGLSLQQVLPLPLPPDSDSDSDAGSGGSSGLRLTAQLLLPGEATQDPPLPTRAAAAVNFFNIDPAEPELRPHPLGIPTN
Method in brief: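 Radioligand binding with [³H]LSD on membranes from cells expressing full-length human 5-HT6R.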

[2] = target: T1, 5-hydroxytryptamine receptor 6; assay: Antagonist activity at human recombinant 5-HT6 receptor expressed human astrocytoma cells assessed as inhibition of 5-HT-induced cAMP accumulation after 10 mins preincubation by HTRF assay
[3] = target: 5-hydroxytryptamine receptor 6 (Rattus norvegicus, UniProt P31388); assay: Displacement of [3H]LSD from full length rat 5HT6 receptor
Chain of 5-hydroxytryptamine receptor 6 (Rattus norvegicus, UniProt P31388) (P31388 whole entry): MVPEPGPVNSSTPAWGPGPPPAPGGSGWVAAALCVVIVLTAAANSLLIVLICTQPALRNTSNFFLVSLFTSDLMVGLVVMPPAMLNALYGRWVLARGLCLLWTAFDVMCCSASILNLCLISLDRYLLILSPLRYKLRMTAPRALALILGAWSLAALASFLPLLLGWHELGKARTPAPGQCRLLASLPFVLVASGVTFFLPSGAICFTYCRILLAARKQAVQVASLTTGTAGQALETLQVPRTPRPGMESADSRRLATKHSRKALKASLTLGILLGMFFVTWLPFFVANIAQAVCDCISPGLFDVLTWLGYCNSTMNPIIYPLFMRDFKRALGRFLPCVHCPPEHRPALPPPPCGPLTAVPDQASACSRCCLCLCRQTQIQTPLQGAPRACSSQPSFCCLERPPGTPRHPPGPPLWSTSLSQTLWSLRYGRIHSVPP
Method in brief: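 Radioligand binding with [³H]LSD on membranes from cells expressing full-length rat 5-HT6R.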

[4] = Dissociation constant, pKa of the compound; format: physicochemical
Method in brief: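 pKa is a calculated value, not a measured one.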

[5] = Half life in dog liver microsomes; format: ADME, Canis lupus familiaris, Microsome
[6] = Cmax in rat at 5 mg/kg, po; format: ADME, organism-based; parameters: dose 5 mg/kg, route oral; conditions: in vivo
[7] = Half life in human liver microsomes; format: ADME, Microsome
[8] = target: Voltage-gated inwardly rectifying potassium channel KCNH2 (Homo sapiens, UniProt Q12809); assay: Inhibition of human ERG by patch express assay
Chain of Voltage-gated inwardly rectifying potassium channel KCNH2 (Q12809 whole entry): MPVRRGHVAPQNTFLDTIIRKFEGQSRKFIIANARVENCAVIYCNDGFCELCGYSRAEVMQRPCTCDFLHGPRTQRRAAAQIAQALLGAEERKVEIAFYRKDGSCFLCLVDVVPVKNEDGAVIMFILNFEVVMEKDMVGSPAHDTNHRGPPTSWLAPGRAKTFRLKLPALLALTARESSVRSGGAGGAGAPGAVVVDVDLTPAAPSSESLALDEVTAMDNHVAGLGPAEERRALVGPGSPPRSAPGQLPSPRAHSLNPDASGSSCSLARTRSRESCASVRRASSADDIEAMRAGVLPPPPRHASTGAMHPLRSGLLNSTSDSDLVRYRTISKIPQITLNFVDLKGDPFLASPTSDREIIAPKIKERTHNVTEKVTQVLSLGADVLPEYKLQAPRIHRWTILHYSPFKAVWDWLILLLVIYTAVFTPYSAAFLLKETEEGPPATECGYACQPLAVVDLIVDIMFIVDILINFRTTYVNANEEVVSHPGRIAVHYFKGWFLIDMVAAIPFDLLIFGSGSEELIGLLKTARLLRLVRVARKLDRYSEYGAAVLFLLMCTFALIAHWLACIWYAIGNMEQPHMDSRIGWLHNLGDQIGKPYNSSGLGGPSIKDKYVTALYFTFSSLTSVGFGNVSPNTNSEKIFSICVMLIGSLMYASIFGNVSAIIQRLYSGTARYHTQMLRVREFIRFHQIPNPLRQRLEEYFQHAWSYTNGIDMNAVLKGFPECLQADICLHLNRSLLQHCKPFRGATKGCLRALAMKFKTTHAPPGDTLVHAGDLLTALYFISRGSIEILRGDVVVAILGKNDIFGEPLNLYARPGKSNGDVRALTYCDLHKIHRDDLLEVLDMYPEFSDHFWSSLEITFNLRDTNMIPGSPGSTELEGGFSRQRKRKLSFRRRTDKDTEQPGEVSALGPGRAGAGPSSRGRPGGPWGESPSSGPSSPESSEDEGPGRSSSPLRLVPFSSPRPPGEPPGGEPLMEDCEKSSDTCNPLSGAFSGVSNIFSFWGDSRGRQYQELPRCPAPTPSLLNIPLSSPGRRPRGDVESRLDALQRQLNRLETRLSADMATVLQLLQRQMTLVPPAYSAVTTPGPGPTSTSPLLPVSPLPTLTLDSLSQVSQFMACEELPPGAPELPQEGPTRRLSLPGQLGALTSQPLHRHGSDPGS

[9] = Ratio of drug level in brain to plasma in rat at 5 mg/kg, ip; format: ADME, organism-based; parameters: dose 5 mg/kg, route intraperitoneal; conditions: read-out: BPR
Method in brief: (§1)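 Rats dosed intraperitoneally at 5 mg/kg. Brain concentration measured at 1 h and expressed as a brain-to-plasma ratio.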

[10] = Half life in rat liver microsomes; format: ADME, Microsome
[11] = Plasma clearance in rat at 1 mg/kg, iv; format: ADME, organism-based; parameters: dose 1 mg/kg, route intravenous
[12] = Half life in rat at 1 mg/kg, iv; format: ADME, organism-based; parameters: dose 1 mg/kg, route intravenous; conditions: in vivo
[13] = test system: Rattus norvegicus; assay: AUC in rat at 5 mg/kg, po after 6 hrs; format: ADME, organism-based, Plasma; parameters: time < 6 hr, dose 5 mg/kg, route oral; conditions: in vivo
[14] = Oral bioavailability in rat at 5 mg/kg; format: ADME, organism-based; conditions: in vivo
[15] = test system: Brain; assay: Drug uptake in rat brain at 5 mg/kg, ip after 1 hr; format: ADME, organism-based; parameters: dose 5 mg/kg, route intraperitoneal; conditions: in vivo; method in brief: as §1
[16] = Volume of distribution in rat at 1 mg/kg, iv; format: ADME, organism-based; parameters: dose 1 mg/kg, route intravenous; conditions: in vivo
[17] = target: T2, 5-hydroxytryptamine receptor 2B (Homo sapiens, UniProt P41595); conditions: 10 uM
T2 sequence (P41595 whole entry): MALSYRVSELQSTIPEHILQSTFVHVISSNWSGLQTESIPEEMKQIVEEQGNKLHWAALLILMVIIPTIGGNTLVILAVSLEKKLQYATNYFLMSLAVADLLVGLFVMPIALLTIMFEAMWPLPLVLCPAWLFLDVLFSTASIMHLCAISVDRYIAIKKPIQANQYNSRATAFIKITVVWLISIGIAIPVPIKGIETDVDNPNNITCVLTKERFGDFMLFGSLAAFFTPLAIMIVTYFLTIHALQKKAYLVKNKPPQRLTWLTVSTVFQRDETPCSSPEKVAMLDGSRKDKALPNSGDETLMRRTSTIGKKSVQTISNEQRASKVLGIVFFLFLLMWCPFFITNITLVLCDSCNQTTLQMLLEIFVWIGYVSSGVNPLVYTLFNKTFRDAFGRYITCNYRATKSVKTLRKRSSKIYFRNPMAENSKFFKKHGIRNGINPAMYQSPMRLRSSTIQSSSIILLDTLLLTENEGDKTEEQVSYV

[18] = target: D(2) dopamine receptor (Homo sapiens) (UniProt P14416); conditions: 1 uM
Chain of D(2) dopamine receptor (Homo sapiens) (P14416 whole entry): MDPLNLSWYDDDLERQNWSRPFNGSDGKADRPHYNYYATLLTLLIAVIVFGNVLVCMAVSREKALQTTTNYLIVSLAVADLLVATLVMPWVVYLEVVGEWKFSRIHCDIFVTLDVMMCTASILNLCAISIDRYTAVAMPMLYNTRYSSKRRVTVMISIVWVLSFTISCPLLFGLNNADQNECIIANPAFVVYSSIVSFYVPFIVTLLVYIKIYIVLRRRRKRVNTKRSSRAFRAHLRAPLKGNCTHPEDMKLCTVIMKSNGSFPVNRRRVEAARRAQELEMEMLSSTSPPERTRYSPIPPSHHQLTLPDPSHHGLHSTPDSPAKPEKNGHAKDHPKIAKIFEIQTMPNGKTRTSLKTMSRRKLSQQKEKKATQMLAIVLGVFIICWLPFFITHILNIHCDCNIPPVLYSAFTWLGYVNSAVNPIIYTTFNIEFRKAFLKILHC

[19] = target: 5-hydroxytryptamine receptor 2A (Homo sapiens) (UniProt P28223); conditions: 10 uM
Chain of 5-hydroxytryptamine receptor 2A (Homo sapiens) (P28223 whole entry): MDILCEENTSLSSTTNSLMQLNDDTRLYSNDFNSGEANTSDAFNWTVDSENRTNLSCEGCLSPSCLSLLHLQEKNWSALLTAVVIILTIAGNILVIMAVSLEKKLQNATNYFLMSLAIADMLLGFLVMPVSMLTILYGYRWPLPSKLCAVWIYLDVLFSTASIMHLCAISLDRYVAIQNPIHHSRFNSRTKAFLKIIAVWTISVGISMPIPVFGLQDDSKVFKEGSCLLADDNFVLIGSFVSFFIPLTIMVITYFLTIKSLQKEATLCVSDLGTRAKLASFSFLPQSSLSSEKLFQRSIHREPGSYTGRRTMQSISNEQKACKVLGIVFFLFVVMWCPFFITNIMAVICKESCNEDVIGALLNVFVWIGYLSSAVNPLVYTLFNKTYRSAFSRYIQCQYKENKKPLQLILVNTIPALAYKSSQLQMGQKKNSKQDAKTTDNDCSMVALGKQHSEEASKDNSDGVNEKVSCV

[20] = target: T3, Alpha-2B adrenergic receptor (Homo sapiens) (UniProt P18089); conditions: 10 uM
T3 sequence (whole entry): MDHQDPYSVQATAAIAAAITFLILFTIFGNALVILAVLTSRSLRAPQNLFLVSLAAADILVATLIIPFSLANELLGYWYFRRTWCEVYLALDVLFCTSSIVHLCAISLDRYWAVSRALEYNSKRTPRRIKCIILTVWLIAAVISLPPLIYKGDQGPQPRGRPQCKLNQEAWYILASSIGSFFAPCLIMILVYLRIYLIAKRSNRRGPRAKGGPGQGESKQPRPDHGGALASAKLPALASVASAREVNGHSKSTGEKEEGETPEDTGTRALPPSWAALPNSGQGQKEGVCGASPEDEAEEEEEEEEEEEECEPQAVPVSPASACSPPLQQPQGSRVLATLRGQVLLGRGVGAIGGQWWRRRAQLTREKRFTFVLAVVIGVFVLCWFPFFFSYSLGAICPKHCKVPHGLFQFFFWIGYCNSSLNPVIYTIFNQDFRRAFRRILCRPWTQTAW

[21] = target: D(3) dopamine receptor (Homo sapiens) (UniProt P35462); conditions: 10 uM
[22] = target: T4, Alpha-2A adrenergic receptor (Homo sapiens) (UniProt P08913); conditions: 10 uM
T4 sequence (whole entry): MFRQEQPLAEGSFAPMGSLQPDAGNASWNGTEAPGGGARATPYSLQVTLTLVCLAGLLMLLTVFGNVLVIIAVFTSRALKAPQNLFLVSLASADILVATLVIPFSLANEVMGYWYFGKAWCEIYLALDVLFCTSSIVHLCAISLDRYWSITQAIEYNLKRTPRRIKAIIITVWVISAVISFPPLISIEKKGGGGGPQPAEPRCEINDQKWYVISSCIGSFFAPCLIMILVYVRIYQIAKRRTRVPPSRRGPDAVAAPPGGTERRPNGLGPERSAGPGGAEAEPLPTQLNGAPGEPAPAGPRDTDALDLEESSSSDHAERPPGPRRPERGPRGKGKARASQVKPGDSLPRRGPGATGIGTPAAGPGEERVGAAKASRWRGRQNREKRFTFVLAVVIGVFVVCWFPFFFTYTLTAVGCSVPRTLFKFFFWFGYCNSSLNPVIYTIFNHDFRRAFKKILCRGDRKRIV

[23] = test system: Rattus norvegicus; assay: Increase of short-term memory in rat social recognition model at 0.1 to 3 mg/kg, ip; format: functional, organism-based
[24] = target: T5, Cytochrome P450 1A2 (Homo sapiens, UniProt P05177); assay: Inhibition of CYP1A2; format: ADME
T5 sequence (P05177 whole entry): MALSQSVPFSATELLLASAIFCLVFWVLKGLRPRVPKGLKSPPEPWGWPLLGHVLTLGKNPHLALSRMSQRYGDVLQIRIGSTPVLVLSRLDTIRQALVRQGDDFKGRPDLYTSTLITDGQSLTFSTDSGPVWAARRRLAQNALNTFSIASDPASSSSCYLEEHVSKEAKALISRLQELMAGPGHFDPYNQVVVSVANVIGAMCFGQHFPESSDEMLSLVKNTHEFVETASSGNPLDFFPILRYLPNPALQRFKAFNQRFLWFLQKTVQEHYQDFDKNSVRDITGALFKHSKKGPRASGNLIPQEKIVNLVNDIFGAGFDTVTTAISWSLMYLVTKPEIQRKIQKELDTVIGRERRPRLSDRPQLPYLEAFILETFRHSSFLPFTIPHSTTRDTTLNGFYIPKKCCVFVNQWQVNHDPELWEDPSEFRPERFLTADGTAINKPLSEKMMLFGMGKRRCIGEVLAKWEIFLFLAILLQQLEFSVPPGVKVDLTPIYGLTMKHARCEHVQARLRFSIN

[25] = target: Cytochrome P450 2D6 (Homo sapiens, UniProt P10635); assay: Inhibition of CYP2D6; format: ADME
[26] = target: L-type calcium channel (Rattus norvegicus, UniProt P22002+P27732+Q02485); assay: Inhibition of rat L-type calcium channel at 10 uM
[27] = target: Cytochrome P450 2C9 (Homo sapiens, UniProt P11712); assay: Inhibition of CYP2C9; format: ADME
Chain of Cytochrome P450 2C9 (P11712 whole entry): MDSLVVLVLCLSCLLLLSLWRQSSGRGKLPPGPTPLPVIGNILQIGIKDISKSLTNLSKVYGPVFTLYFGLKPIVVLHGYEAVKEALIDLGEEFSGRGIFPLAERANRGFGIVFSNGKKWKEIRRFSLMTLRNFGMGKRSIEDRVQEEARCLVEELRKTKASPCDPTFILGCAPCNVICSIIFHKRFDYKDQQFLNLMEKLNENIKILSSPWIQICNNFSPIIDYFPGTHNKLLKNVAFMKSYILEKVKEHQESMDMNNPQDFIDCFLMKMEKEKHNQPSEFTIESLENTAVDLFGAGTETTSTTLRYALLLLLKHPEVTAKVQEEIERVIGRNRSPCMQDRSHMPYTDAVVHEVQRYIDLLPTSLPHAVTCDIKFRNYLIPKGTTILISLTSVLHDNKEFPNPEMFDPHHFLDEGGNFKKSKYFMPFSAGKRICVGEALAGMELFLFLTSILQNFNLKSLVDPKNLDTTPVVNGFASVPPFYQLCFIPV

[28] = target: T2, 5-hydroxytryptamine receptor 2B; assay: Antagonist activity at 5HT2B receptor; format: functional
[29] = target: Cytochrome P450 3A4 (Homo sapiens, UniProt P08684); assay: Inhibition of CYP3A4; format: ADME
Chain of Cytochrome P450 3A4 (P08684 whole entry): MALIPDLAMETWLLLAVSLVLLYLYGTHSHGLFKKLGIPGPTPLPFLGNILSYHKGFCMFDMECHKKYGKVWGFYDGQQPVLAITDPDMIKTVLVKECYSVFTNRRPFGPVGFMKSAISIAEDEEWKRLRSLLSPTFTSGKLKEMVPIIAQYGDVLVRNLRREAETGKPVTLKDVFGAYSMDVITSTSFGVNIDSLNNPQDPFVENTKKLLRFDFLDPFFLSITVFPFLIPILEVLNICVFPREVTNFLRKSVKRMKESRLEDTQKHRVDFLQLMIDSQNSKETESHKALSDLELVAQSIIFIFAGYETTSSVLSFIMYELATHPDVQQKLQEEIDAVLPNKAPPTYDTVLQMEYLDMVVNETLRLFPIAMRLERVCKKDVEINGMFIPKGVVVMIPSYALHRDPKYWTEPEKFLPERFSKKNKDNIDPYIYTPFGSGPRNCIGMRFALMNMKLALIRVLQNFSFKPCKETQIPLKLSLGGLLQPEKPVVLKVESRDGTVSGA

[30] = target: Cytochrome P450 2C19 (Homo sapiens, UniProt P33261); assay: Inhibition of CYP2C19; format: ADME
Chain of Cytochrome P450 2C19 (P33261 whole entry): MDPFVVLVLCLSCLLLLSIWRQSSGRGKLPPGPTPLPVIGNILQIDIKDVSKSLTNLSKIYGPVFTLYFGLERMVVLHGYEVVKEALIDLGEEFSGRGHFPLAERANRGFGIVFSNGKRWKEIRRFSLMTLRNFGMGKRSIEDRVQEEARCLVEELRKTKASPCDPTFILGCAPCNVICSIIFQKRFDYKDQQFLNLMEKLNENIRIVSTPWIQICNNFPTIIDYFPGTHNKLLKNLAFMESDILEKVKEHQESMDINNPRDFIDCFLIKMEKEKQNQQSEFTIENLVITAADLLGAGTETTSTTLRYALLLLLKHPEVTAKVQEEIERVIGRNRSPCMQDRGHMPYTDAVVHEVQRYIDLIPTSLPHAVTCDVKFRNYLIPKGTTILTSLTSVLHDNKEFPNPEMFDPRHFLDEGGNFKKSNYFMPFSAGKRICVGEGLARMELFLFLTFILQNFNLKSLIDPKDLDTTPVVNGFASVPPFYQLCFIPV

Ki [1]: 0.0223 µM
IC50 [2]: 0.032 µM
Ki [3]: 0.132 µM
pKa [4]: 7.5
Structure (SMILES): O=S(=O)(c1cccc(F)c1)c1ccc2c3c(oc2c1)C1(CCOC1)NCC3 (racemic)

half-life [5]: > 40 min
Cmax [6]: 84 ng/mL
half-life [7]: 19 min
Ki [1]: 0.0021 µM
Kp [9]: 3.3
IC50 [2]: 0.0068 µM
half-life [10]: 25 min
clearance [11]: 17 mL/min/kg
half-life [12]: 54 min
Ki [3]: 0.014 µM
AUC [13]: 368 ng·h/mL
bioavailability [14]: 6%
Drug uptake [15]: 979 nmol/g
Vd [16]: 1.4 L/kg
pKa [4]: 7.4
Structure (SMILES): O=S(=O)(c1cccc(F)c1)c1ccc2c3c(oc2c1)C1(CCOCC1)NCC3
IC50 [8]: > 30 µM

Ki [1]: 0.0056 µM
IC50 [2]: 0.021 µM
Ki [3]: 0.034 µM
Structure (SMILES): COc1cccc(S(=O)(=O)c2ccc3c4c(oc3c2)CNCC4)c1

Ki [3]: 0.183 µM
pKa [4]: 6.2
Structure (SMILES): CC1(C(F)F)NCCc2c1oc1cc(S(=O)(=O)c3cccc(F)c3)ccc21 (stereo unspecified)

Structure (SMILES): O=S(=O)(c1cccc(F)c1)c1ccc2c3c(oc2c1)C1(CCCOC1)NCC3 (stereo in doubt; 2) [listing 1 of 2 here]
inhibition [17]: > 50%
inhibition [18]: > 50%
inhibition [19]: > 50%
inhibition [20]: > 50%
inhibition [21]: > 50%
inhibition [22]: > 50%
Activity [23]: Active

half-life [5]: 32 min
Cmax [6]: 35 ng/mL
half-life [7]: > 40 min
Ki [1]: 0.0029 µM
Kp [9]: 7.7
IC50 [2]: 0.0117 µM
half-life [10]: 16 min
clearance [11]: 82 mL/min/kg
half-life [12]: 54 min
Ki [3]: 0.019 µM
AUC [13]: 149 ng·h/mL
bioavailability [14]: 15%
Drug uptake [15]: 1620 nmol/g
Vd [16]: 5.5 L/kg
Structure (SMILES): CC1(C)NCCc2c1oc1cc(S(=O)(=O)c3cccc(F)c3)ccc21

Structure (SMILES): O=S(=O)(c1cccc(F)c1)c1ccc2c3c(oc2c1)C1(CCCOC1)NCC3 (stereo in doubt; 3)
IC50 [8]: 9.6 µM
pKa [4]: 7.5

Ki [1]: 0.139 µM
pKa [4]: 5.7
Structure (SMILES): CC1(C(F)(F)F)NCCc2c1oc1cc(S(=O)(=O)c3cccc(F)c3)ccc21 (stereo unspecified)

Structure (SMILES): O=S(=O)(c1cccc(F)c1)c1ccc2c3c(oc2c1)C1(CCCOC1)NCC3 (stereo in doubt; 2) [listing 2 of 2 here]
IC50 [24]: > 30 µM
half-life [5]: > 40 min
Cmax [6]: 210 ng/mL
IC50 [25]: > 30 µM
inhibition at 10 µM [26]: > 50%
half-life [7]: 30 min
IC50 [27]: 1.9 µM
IC50 [8]: 12 µM
IC50 [28]: 1.5 µM
Kp [9]: 2
half-life [10]: 25 min
clearance [11]: 32 mL/min/kg
half-life [12]: 84 min
IC50 [29]: > 30 µM
Ki [3]: 0.0169 µM
IC50 [30]: > 30 µM
AUC [13]: 974 ng·h/mL
bioavailability [14]: 36%
Drug uptake [15]: 1660 nmol/g
Vd [16]: 4 L/kg

Ki [1]: 0.018 µM
Ki [3]: 0.113 µM
pKa [4]: 7.5
Structure (SMILES): COCC1(C)NCCc2c1oc1cc(S(=O)(=O)c3cccc(F)c3)ccc21 (stereo unspecified)

Ki [1]: 0.0077 µM
IC50 [2]: 0.034 µM
Ki [3]: 0.041 µM
Structure (SMILES): CC1(C)NCCc2c1oc1cc(S(=O)(=O)c3ccccc3)ccc21

Ki [1]: 0.046 µM
Ki [3]: 0.156 µM
Structure (SMILES): O=S(=O)(c1ccccc1)c1ccc2oc3c(c2c1)CCNC3

Ki [1]: 0.0175 µM
IC50 [2]: 0.0686 µM
Structure (SMILES): COc1cccc(S(=O)(=O)c2ccc3c4c(oc3c2)C(C)(C)NCC4)c1

half-life [5]: 10.3 min
Ki [1]: 0.0016 µM
IC50 [2]: 0.0036 µM
half-life [10]: < 5 min
Ki [3]: 0.0069 µM
Structure (SMILES): O=S(=O)(c1cccc(F)c1)c1ccc2c3c(oc2c1)CNCC3

Ki [1]: 0.022 µM
Structure (SMILES): O=S(=O)(c1ccc(F)cc1)c1ccc2c3c(oc2c1)CNCC3

Ki [1]: 0.0027 µM
IC50 [2]: 0.0085 µM
Ki [3]: 0.0098 µM
Structure (SMILES): O=S(=O)(c1ccccc1)c1ccc2c3c(oc2c1)CNCC3

Structure (SMILES): O=S(=O)(c1cccc(F)c1)c1ccc2c3c(oc2c1)C1(CCCOC1)NCC3 (racemic)
IC50 [8]: 13.6 µM
Ki [3]: 0.0383 µM
